Drawing on ChEMBL document CHEMBL3576764, “α-Ketoamino acid ester derivatives as promising MAO inhibitors” (Bioorg Med Chem Lett, 2014), this text covers Selectivity Index, IC50 and Activity for 16 compounds.

As usually defined, the IC50 is the concentration that inhibits the measured activity by half. Read a high IC50 as a need for much substance.

Series [1] can be described thus: Selectivity index, ratio of IC50 for MAO-B in bovine brain mitochondria to IC50 for MAO-A in rat liver mitochondria. The method, boiled down:
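Enzyme source was mitochondria: rat liver for MAO-A, and bovine brain for MAO-B. Compounds were preincubated 60 min with enzyme before substrate was added: serotonin for MAO-A, benzylamine for MAO-B. Clorgyline served as the irreversible, time-dependent reference. Values are reported as IC50, and the selectivity index was derived from the MAO-A and MAO-B IC50s.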

Series [2] deals with T1, Amine oxidase [flavin-containing] A (Rattus norvegicus, UniProt P21396).
T1 sequence (P21396 whole entry): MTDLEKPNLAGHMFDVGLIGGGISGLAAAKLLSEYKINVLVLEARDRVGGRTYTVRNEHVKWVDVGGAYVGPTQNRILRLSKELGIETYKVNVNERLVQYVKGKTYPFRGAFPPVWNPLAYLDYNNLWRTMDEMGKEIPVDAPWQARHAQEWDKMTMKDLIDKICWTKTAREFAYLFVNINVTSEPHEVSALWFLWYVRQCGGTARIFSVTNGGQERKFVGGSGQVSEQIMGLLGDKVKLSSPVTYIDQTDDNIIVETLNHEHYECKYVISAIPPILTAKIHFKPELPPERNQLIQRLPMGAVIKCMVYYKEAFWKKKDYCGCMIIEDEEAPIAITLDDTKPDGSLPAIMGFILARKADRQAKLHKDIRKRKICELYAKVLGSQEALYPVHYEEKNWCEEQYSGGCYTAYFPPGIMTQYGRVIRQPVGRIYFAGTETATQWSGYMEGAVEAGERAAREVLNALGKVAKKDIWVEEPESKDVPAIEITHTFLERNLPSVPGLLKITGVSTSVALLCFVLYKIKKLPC
The experiment in a line: Inhibition of MAO-A in rat liver mitochondria using serotonin as substrate preincubated with enzyme for 60 mins prior to substrate addition.

Series [3] concerns the target T2, Amine oxidase [flavin-containing] B (Bos taurus, UniProt P56560).
T2 sequence (P56560 whole entry): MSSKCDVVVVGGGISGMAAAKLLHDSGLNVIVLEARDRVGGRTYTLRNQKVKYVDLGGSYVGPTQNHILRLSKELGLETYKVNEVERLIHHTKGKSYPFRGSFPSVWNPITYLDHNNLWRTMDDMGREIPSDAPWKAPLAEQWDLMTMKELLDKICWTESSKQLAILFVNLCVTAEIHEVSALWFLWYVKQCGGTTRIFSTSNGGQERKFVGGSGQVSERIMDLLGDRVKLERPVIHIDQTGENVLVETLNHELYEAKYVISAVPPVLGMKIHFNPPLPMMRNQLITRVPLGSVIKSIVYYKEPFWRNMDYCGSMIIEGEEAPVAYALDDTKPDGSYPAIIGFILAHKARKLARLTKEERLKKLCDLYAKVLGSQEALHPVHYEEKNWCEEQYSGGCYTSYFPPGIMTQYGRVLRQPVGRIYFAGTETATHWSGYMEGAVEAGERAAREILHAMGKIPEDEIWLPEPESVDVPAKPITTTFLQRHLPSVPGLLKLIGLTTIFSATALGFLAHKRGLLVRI
The experiment in a line: Inhibition of MAO-B in bovine brain mitochondria using benzylamine as substrate.

Series [4] has as its system Mus musculus. The experiment in a line: Toxicity in mouse up to dosed through parenteral route. The following applies: in vivo.
Series [5] has as its system Mus musculus. The experiment in a line: Toxicity in mouse assessed as mortality up to 250 mg/kg, po. The format is organism-based. The following applies: in vivo. The procedure, abridged: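 Acute oral toxicity study in male mice, with oral dosing up to 250 mg/kg and mortality recorded.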

In the case of `COC(=O)CCCCCNC(=O)C(=O)c1ccccc1NC(C)=O`, the Selectivity Index in series [1] is 8670. Besides, the IC50 stood at 0.068 µM in series [2] and 590 µM in series [3].

`COC(=O)CCNC(=O)C(=O)c1ccccc1NC(C)=O`: the Selectivity Index in series [1] worked out at 30000. Moreover, the IC50 was determined as 0.033 µM in series [2] and 990 µM in series [3]. Further, the Activity entry in series [4] and in series [5] was “Non-toxic” each time.

In the case of `CC(=O)N1C(=O)C(=O)c2ccccc21`, the Selectivity Index in series [1] turned out to be 6780. Further, the IC50 came to 0.056 µM in series [2] and 380 µM in series [3].

`COC(=O)C[C@H](NC(=O)c1ccc(NC(=O)C(=O)c2ccccc2NC(C)=O)cc1)C(=O)OC`: the Selectivity Index in series [1] was 13200. Moreover, the IC50 turned out to be 0.06 µM in series [2] and 790 µM in series [3].

With `COC(=O)C1(NC(=O)c2ccc(NC(=O)C(=O)c3ccccc3NC(C)=O)cc2)CCCC1`, the Selectivity Index in series [1] amounted to 7910. Moreover, the results for the IC50 in series [2] and in series [3] were 0.048 µM and 380 µM, respectively.

As for `COC(=O)[C@@H](NC(=O)c1ccc(NC(=O)C(=O)c2ccccc2NC(C)=O)cc1)C(C)C`, the Selectivity Index in series [1] came out at 154000. Moreover, the results for the IC50 in series [2] and in series [3] were 0.0028 µM and 430 µM, respectively. Moreover, the Activity entry in series [4] and in series [5] was “Non-toxic” each time.

Turning to `COC(=O)CCCCCNC(=O)c1ccc(NC(=O)C(=O)c2ccccc2NC(C)=O)cc1`, the Selectivity Index in series [1] was 8380. The values for the IC50 in series [2] and in series [3] were 0.093 µM and 780 µM, respectively.

For the compound `COC(=O)C[C@H](NC(=O)C(=O)c1ccccc1NC(C)=O)C(=O)OC`, the Selectivity Index in series [1] worked out at 7930. The IC50 in series [2] stood at 0.058 µM; in series [3], 460 µM.

Turning to `COC(=O)[C@H](Cc1ccccc1)NC(=O)c1ccc(NC(=O)C(=O)c2ccccc2NC(C)=O)cc1`, the Selectivity Index in series [1] amounted to 7770. The figures for the IC50 in series [2] and in series [3] were 0.036 µM and 280 µM, respectively.

For `COC(=O)CCCNC(=O)C(=O)c1ccccc1NC(C)=O`, the Selectivity Index in series [1] worked out at 15300. Besides, the results for the IC50 in series [2] and in series [3] were 0.062 µM and 950 µM, respectively.

With `COC(=O)[C@H](CC(C)C)NC(=O)C(=O)c1ccccc1NC(C)=O`, the Selectivity Index in series [1] was 6660. Moreover, the figures for the IC50 in series [2] and in series [3] were 0.072 µM and 480 µM, respectively.

With `COC(=O)CCCNC(=O)c1ccc(NC(=O)C(=O)c2ccccc2NC(C)=O)cc1`, in series [1], the Selectivity Index stood at 12000. The IC50 in series [2] stood at 0.049 µM; in series [3], 590 µM.

As to `COC(=O)[C@H](C)NC(=O)c1ccc(NC(=O)C(=O)c2ccccc2NC(C)=O)cc1`, the Selectivity Index in series [1] came out at 20300. For the same compound, the figures for the IC50 in series [2] and in series [3] were 0.036 µM and 730 µM, respectively. Also, the Activity result in series [4] and in series [5] was “Non-toxic” in each case.

For `CCOC(=O)c1ccc(NC(=O)C(=O)c2ccccc2NC(C)=O)cc1`, in series [1], the Selectivity Index was found to be 11900. The IC50 in series [2] was 0.083 µM; in series [3] it was 990 µM.

In the case of `COC(=O)C(C)(C)NC(=O)c1ccc(NC(=O)C(=O)c2ccccc2NC(C)=O)cc1`, in series [1], the Selectivity Index was 8370. Moreover, the IC50 in series [2] came to 0.043 µM; in series [3] it was 360 µM.

Turning to `COC(=O)CCNC(=O)c1ccc(NC(=O)C(=O)c2ccccc2NC(C)=O)cc1`, the Selectivity Index in series [1] is 29400. Further, the IC50 in series [2] turned out to be 0.018 µM; in series [3], 530 µM. Also, the Activity entry in series [4] and in series [5] was “Non-toxic” throughout.
